Results taken from ChEMBL document CHEMBL4017489, “Design, Synthesis, and Evaluation of New Selective NM23-H2 Binders as c-MYC Transcription Inhibitors via Disruption of the NM23-H2/G-Quadruplex Interaction” (J Med Chem, 2017).
The source made the active and inactive calls. The calls are words filed in the database; no cut-off is given here.

How the values were obtained:
SiHa [1] = experiment: Cell cycle arrest in human SiHa cells assessed as accumulation at G0/G1 phase at 2 uM after 3 hrs by propidium iodide staining based flow cytometry (reference value: 48%); assay type: functional
How it was run: (§1)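 SiHa cells plated 24 h, treated at 2 μM for 3–48 h; fixed in ice-cold 70% ethanol overnight, RNase A 20 μg/mL 37 °C 30 min, PI-stained, flow cytometry at 488 nm; phase percentages quantified; at least three experiments.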

Mus musculus [2] = experiment: Toxicity in BALB/C nude mouse xenografted with human SiHa cells assessed as distress at 2.5 to 5 mg/kg, ip administered daily after 3 weeks; assay type: organism-based; conditions: in vivo, 504 h
How it was run: (§2)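 SiHa cells implanted in the right armpit of BALB/c nu/nu mice. At approximately 50 mm3, mice randomized (n = 8/group) to vehicle, compound 2.5 or 5.0 mg/kg, or doxorubicin 1.0 mg/kg, given ip daily for 3 weeks. Body weight and signs of pain, distress or discomfort monitored; tumors excised and weighed. Data given as mean ± SEM, t test against vehicle.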

SiHa [3] = experiment: Antitumor activity against human SiHa cells xenografted in BALB/C nude mouse assessed as tumor growth inhibition at 2.5 mg/kg, ip administered daily after 3 weeks relative to control; assay type: functional; conditions: 504 h, read-out: TGI
SiHa [4] = experiment: Cell cycle arrest in human SiHa cells assessed as accumulation at G2/M phase at 2 uM after 48 hrs by propidium iodide staining based flow cytometry (reference value: 39 %); assay type: functional
How it was run: (§3)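 SiHa cells (2.0 × 10^5 per well) plated 24 h, then exposed to 2 μM compound or left untreated for 3, 6, 9, 12, 24, 36 or 48 h. Cells washed in PBS, fixed overnight in ice-cold 70% ethanol, treated with 20 μg/mL RNase A for 30 min at 37 °C, stained with PI, and read by flow cytometry at 488 nm. Phase percentages compared with untreated control; at least three experiments.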

SiHa [5] = experiment: Cell cycle arrest in human SiHa cells assessed as accumulation at S phase at 2 uM after 12 hrs by propidium iodide staining based flow cytometry (reference value: 13 %); assay type: functional; how it was run: as §3
[6] = Binding affinity to biotin-labeled Pu22 c-myc G-quadruplex DNA (unknown origin) at 40 uM after 30 mins by SPR analysis
SiHa [7] = experiment: Induction of apoptosis in human SiHa cells assessed as increase in cleaved caspase-3 level after 48 hrs by Western blot analysis; assay type: functional, cell-based
How it was run: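 SiHa cells treated with 0, 0.5, 1.0 or 2.0 μM for 48 h and lysed for total protein. Caspase-3, cleaved caspase-3, PARP and cleaved PARP detected by Western blot (30 μg protein, 10% SDS-PAGE, HRP chemiluminescence). Bands quantified by densitometry; at least three experiments.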

SiHa [8] = experiment: Cell cycle arrest in human SiHa cells assessed as accumulation at S phase at 2 uM after 36 hrs by propidium iodide staining based flow cytometry (reference value: 13 %); assay type: functional; how it was run: as §3
SiHa [9] = experiment: Cell cycle arrest in human SiHa cells assessed as accumulation at G2/M phase at 2 uM after 24 hrs by propidium iodide staining based flow cytometry (reference value: 39 %); assay type: functional; how it was run: as §1
SiHa [10] = experiment: Cell cycle arrest in human SiHa cells assessed as accumulation at G0/G1 phase at 2 uM after 36 hrs by propidium iodide staining based flow cytometry (reference value: 48 %); assay type: functional; how it was run: as §1
Mus musculus [11] = experiment: Toxicity in BALB/C nude mouse xenografted with human SiHa cells assessed as discomfort at 2.5 to 5 mg/kg, ip administered daily after 3 weeks; assay type: organism-based; conditions: in vivo, 504 h; how it was run: as §2
SiHa [12] = experiment: Cell cycle arrest in human SiHa cells assessed as accumulation at G0/G1 phase at 2 uM after 48 hrs by propidium iodide staining based flow cytometry (reference value: 48 %); assay type: functional; how it was run: as §1
SiHa [13] = experiment: Cell cycle arrest in human SiHa cells assessed as accumulation at G0/G1 phase at 2 uM after 9 hrs by propidium iodide staining based flow cytometry (reference value: 48 %); assay type: functional; how it was run: as §1
SiHa [14] = experiment: Effect on NM23-H2 mRNA level in human SiHa cells up to 2 uM after 9 hrs by RT-PCR analysis; assay type: functional, cell-based
How it was run: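 SiHa cells treated with 0, 0.5, 1.0 or 2.0 μM for 9 h. TRIzol RNA (1.5 μg) reverse-transcribed with M-MLV and oligo(dT) for 1 h at 42 °C. Semiquantitative PCR run for 30 cycles (58 °C annealing) and products resolved on 1.5% agarose. Band intensity normalized to β-actin, with untreated sample set at 100%; three repeats.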

SiHa [15] = experiment: Cell cycle arrest in human SiHa cells assessed as accumulation at G2/M phase at 2 uM after 9 hrs by propidium iodide staining based flow cytometry (reference value: 39 %); assay type: functional; how it was run: as §3
SiHa [16] = experiment: Cell cycle arrest in human SiHa cells assessed as accumulation at G2/M phase at 2 uM after 12 hrs by propidium iodide staining based flow cytometry (reference value: 39 %); assay type: functional; how it was run: as §1
[17] = Binding affinity to biotin-labeled 18-mer duplex DNA hairpin (unknown origin) at 40 uM after 30 mins by SPR analysis
[18] = test system: Nucleoside diphosphate kinase B (Homo sapiens), P22392 [F60A]; experiment: Binding affinity to N-terminal NT-647-NHS labeled NM23-H2 F60A mutant (unknown origin) up to 50 uM by SPR analysis
SiHa [19] = experiment: Antiproliferative activity against human SiHa cells after 48 hrs by MTT assay; assay type: functional, cell-based
SiHa [20] = experiment: Antiproliferative activity against human SiHa cells up to 100 hrs by real-time cellular activity assay; assay type: functional, cell-based
How it was run: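 Impedance-based real-time cell analysis at 37 °C, 5% CO2: 100 μL of 20 000 cells/mL added over medium background, settled 20 min, dosed after 24 h; read every 2 min for 2 h, then every 15 min to end; three repeats.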

SiHa [21] = experiment: Antiproliferative activity against human SiHa cells harboring NM23-H2 siRNA up to 2 uM after 24 hrs by real-time cellular activity assay; assay type: functional, cell-based
How it was run: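 SiHa cells precultured 24 h, transfected with 30 nM NM23-H2 siRNA for 6 h, dosed up to 2 μM 24 h after siRNA; growth followed by impedance-based real-time cell analysis.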

SiHa [22] = experiment: Antitumor activity against human SiHa cells xenografted in BALB/C nude mouse assessed as tumor weight at 2.5 mg/kg, ip administered daily after 3 weeks (reference value: 511.6 mg); assay type: functional
[23] = Induction of apoptosis in mouse primary mesangial cells at 0.5 to 2 uM after 48 hrs by Annexin V-FITC/propidium iodide based flow cytometric analysis; conditions: primary mesangial cell
How it was run: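 Primary cultured mouse mesangial cells treated at the same concentrations as SiHa cells. Stained with annexin V-FITC and PI and analysed by flow cytometry.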

[24] = Binding affinity to Htg21 telomeric G-quadruplex DNA (unknown origin) at 40 uM after 30 mins by SPR analysis
[25] = target: Nucleoside diphosphate kinase B (Homo sapiens, UniProt P22392, G113F); experiment: Binding affinity to N-terminal NT-647-NHS labeled NM23-H2 G113F mutant (unknown origin) after 30 mins by MST analysis
Sequence of Nucleoside diphosphate kinase B (P22392 whole entry G113F): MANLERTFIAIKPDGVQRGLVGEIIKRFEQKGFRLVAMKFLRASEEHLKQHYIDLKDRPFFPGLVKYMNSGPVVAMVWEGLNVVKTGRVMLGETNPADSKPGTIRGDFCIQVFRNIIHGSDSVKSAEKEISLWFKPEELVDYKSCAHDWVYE

Sequence of Nucleoside diphosphate kinase B (Homo sapiens), P22392 [F60A] (P22392 whole entry F60A): as the sequence (P22392 whole entry G113F) above, with F60A, F113G counted along it

- Activity [6]: inactive
- Activity [17]: inactive
- Activity [18]: inactive
- Activity [24]: inactive
- Kd [25]: 13.5 µM
Structure (SMILES): CN(C)CCCNc1cc2nc3n(c(=O)c2cc1F)CC/C3=C\c1ccc(OCc2ccccc2)cc1O
- Activity (SiHa [1]): 51%
- Activity (Mus musculus [2]): Non-Toxic
- inhibition in vivo at 2.5 mg/kg (SiHa [3]): 48%
- Activity (SiHa [4]): 0%
- Activity (SiHa [5]): 11%
- Activity (SiHa [7]): Dose-dependent effect
- Activity (SiHa [8]): 0%
- Activity (SiHa [9]): 8%
- Activity (SiHa [10]): 1%
- Activity (Mus musculus [11]): Non-Toxic
- Activity (SiHa [12]): 0%
- Activity (SiHa [13]): 67%
- Activity (SiHa [14]): inactive
- Activity (SiHa [15]): 21%
- Activity (SiHa [16]): 27%
- IC50 (SiHa [19]): 1.78 µM
- Activity (SiHa [20]): Dose-dependent effect
- Activity (SiHa [21]): inactive
- Activity (SiHa [22]): 265.9 mg
- Activity [23]: Non-Toxic
